{"data": "Measurements from different studies", "PDE10A": "cAMP and cAMP-inhibited cGMP 3',5'-cyclic phosphodiesterase 10A (PDE10A, Homo sapiens, UniProt Q9Y233)", "SLC6A3": "Sodium-dependent dopamine transporter (SLC6A3, Homo sapiens, UniProt Q01959)", "note": "Protocols differ between the studies behind these lines."}
{"SMILES": "NC(=O)CC[C@H](N)C(=O)NCC(=O)NCC(=O)N[C@@H](CC(=O)O)C(=O)N[C@@H](Cc1ccccc1)C(=O)O", "target": "Angiotensin-converting enzyme (ACE, Homo sapiens, UniProt P12821)", "test": "enzyme activity, inhibitor", "setting": "1.4 mM", "inhibition [%]": 49.9}
{"SMILES": "COc1cc2ncnc(Cc3cccc(-c4ccccc4)c3)c2cc1OC", "target": "PDE10A", "test": "enzyme activity, inhibitor, FP", "setting": "0.1 µM", "inhibition [%]": 63}
{"SMILES": "Cc1cc(O)c(-c2ccc([C@@H](C)CN(C)C)cc2)c2c1[nH]c(=O)c1sccc12", "target": "Serine/threonine-protein kinase ATR (ATR, Homo sapiens, UniProt Q13535)", "test": "cell-free assay, inhibitor", "setting": "0.1 µM, lysate", "inhibition [%]": 8.12}
{"SMILES": "COc1ccc2c(Cc3cccc(-c4ccccc4)c3)ccnc2c1", "target": "PDE10A", "test": "enzyme activity, inhibitor, FP", "setting": "0.1 µM", "inhibition [%]": 22}
{"SMILES": "CCN1/C(=C/C(C)=O)Sc2ccc(F)cc21", "target": "SLC6A3", "test": "ligand displacement, radioligand", "setting": "10 µM", "inhibition [%]": 1.26}
{"SMILES": "O[C@@H]1[C@H](O)[C@@H]2C[C@@H]2[C@H]1n1cnc2c(NCCC3CC3)nc(I)nc21", "target": "SLC6A3", "test": "ligand displacement, radioligand", "setting": "10 µM", "inhibition [%]": 9}
{"SMILES": "COc1cc2ncnc(Cc3cccc(-c4ccccc4)c3C)c2cc1OC", "target": "PDE10A", "test": "enzyme activity, inhibitor, FP", "setting": "0.1 µM", "inhibition [%]": 54}
{"SMILES": "CCOC(=O)[C@@]12C[C@@H]1[C@@H](n1cnc3c(NCCCCc4ccccc4)nc(I)nc31)[C@H](O)[C@@H]2O", "target": "SLC6A3", "test": "ligand displacement, radioligand", "setting": "10 µM", "inhibition [%]": 19}
{"SMILES": "COc1ccc2ccnc(Cc3ccc(OC)c(OC)c3)c2c1", "target": "PDE10A", "test": "enzyme activity, inhibitor, FP", "setting": "0.1 µM", "inhibition [%]": 11}
{"SMILES": "CCOC(=O)[C@@]12C[C@@H]1[C@@H](n1cnc3c(NCc4cccc(Cl)c4)nc(C#Cc4ccc(Cl)s4)nc31)[C@H](O)[C@@H]2O", "target": "SLC6A3", "test": "ligand displacement, radioligand", "setting": "10 µM", "inhibition [%]": 75}
{"SMILES": "C#Cc1cc(-c2cc(Nc3nc(N[C@@H](C)c4ccc(F)cn4)ncc3Cl)n[nH]2)ccc1C=O", "target": "Dual specificity protein kinase CLK4 (CLK4, Homo sapiens, UniProt Q9HAZ1)", "test": "enzyme activity, inhibitor", "setting": "0.2 µM", "inhibition [%]": 53.5}
{"SMILES": "CCOC(=O)[C@@]12C[C@@H]1[C@@H](n1cnc3c(NCCCCCCc4ccccc4)nc(C#Cc4ccc(Cl)s4)nc31)[C@H](O)[C@@H]2O", "target": "SLC6A3", "test": "ligand displacement, radioligand", "setting": "10 µM", "inhibition [%]": 23}
{"SMILES": "COc1ccc2c(Cc3cccc(-c4ccccc4)c3)ncnc2c1", "target": "PDE10A", "test": "enzyme activity, inhibitor, FP", "setting": "0.1 µM", "inhibition [%]": 22}
{"SMILES": "O[C@@H]1[C@H](O)[C@@H]2C[C@@H]2[C@H]1n1cnc2c(NCCC3CC3)ncnc21", "target": "SLC6A3", "test": "transporter uptake, inhibitor, radiometric", "system": "HEK293", "setting": "20 nM", "inhibition [%]": 50}
{"SMILES": "NC/C(=C\\F)COc1cccc(Cn2c(=S)[nH]c(=O)c3[nH]cnc32)c1", "target": "SLC6A3", "test": "ligand displacement, radioligand", "setting": "10 µM", "inhibition [%]": "< 50"}
